# Screening data (PubChem BioAssay)
# The list is not random: actives were taken first. Their share in the collection is about 2.5%.
# T cell modulator: T cell immune modulators affecting CD8 T cell-vesicle binding; AID 2052; 2C CD8+ T cell-vesicle binding, flow cytometry; active compounds read low; response (vesicle binding), % at 7 µM; 0.068% of 330,000 active;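 active = response, share of CD8 T cells binding vesicles, and their 90th percentile fluorescence all below set limits, cut at about 80% in these data, passing the limit was not always enough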;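 note: values below 100% mean blocked vesicle binding to the CD8+ T cells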
#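 Assay system – 2C mouse CD8+ T cells · Also added – QL9-loaded Drosophila micro-vesicles · Timing – Cell–vesicle co-incubation 1.5 h at 37 °C, staining 20 min on ice · Signal – flow cytometry of vesicle-bound cells · Measure – percent CD8+ FL2 mean versus row control · Controls – Peptide-free naked vesicles (low) and QL9 vesicles with 0.7% DMSO vehicle (high)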
# Rce1 inhib: blocks yeast Ras-converting enzyme; Q03530; yeast membranes, quenched prenylated peptide cleavage fluorescence; calls only; 0.27% of 290,000 active; AID 2563;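 active = fall in fluorescence gain of 50% or more versus controls, with final raw signal at or below 3038400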
# Target sequence (Q03530 whole entry, looked up): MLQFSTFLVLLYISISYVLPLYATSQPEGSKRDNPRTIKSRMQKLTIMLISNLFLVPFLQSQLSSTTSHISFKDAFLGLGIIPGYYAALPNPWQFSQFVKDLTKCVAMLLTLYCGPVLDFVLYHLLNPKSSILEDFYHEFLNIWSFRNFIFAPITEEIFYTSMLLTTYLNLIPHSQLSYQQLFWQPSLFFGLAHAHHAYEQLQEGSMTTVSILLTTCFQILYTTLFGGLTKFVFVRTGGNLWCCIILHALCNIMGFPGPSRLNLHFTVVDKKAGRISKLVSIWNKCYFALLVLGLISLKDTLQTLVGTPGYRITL
# UCH37 DUB inh: inhibitors of human deubiquitinating enzyme UCH37; Q9Y5K5; purified proteasome/UCH37, Ub-AMC cleavage fluorescence; inhibition, % (no concentration beside the values); 0.33% of 330,000 active; AID 588478;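 active = mean inhibition over replicate wells above about 20%, limit read from the data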
# Target sequence (Q9Y5K5 whole entry, looked up): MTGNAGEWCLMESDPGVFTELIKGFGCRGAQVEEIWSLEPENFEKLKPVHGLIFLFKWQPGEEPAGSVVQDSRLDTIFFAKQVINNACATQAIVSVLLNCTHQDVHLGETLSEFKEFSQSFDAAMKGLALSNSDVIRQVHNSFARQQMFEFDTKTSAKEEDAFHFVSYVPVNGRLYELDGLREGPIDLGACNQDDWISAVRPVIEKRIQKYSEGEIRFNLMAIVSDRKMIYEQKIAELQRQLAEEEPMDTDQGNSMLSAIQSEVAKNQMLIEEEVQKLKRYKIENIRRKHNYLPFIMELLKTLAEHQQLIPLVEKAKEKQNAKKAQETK
#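 Assay system: Proteasome-bound UCH37. Buffer or medium: pH 7.4 Tris-HCl (50 mM) with ovalbumin, ATP-MgCl2, DTT. Incubation: 30 min preincubation with enzyme, 25 min cleavage at room temperature. Measured by: fluorescence, ex 355 nm, em 460 nm. Read-out basis: percent inhibition. Control set: wells without proteasome as full block, compound-free enzyme plus substrate as uninhibited.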
# MEKK2 mut-MEK5: signal of MEK5 binding to mutant human MEKK2 PB1 domain; bead flow cytometry, Alexa488-MEK5 binding to MEKK2 mutant; percent response, % at 10 µM; 0.35% of 290,000 active; AID 1530; in the data active = percent response above about 24%, passing the limit was not always enough
# MEKK2 WT-MEK5: raises or lowers MEK5 binding to wildtype human MEKK2 PB1 domain; Q9Y2U5; bead flow cytometry, Alexa488-MEK5 binding to MEKK2 WT; actives lie on both sides; binding response (% of control), % at 10 µM; 1.1% of 290,000 active; AID 1531; in the data active = binding response below about 67% or above about 130%
# MEKK3 PB1 HTS: modulators (inhibitors or enhancers) of MEK5 binding to human MEKK3 PB1 domain | binding response (% of control), % at 10 µM | bead-based flow cytometry, Alexa488-MEK5 binding to MEKK3; actives lie on both sides; 0 = blocked by unlabeled MEK5, 100 = vehicle | Q99759 | 1.4% of 290,000 active;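 active = binding response more than 3 SD above or below the average of its plate-row segment, actives on both sides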;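 note: Alexa488 bead fluorescence after subtracting the streptavidin-only scavenger bead signal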
# MEKK2wt confirm: raises or lowers MEK5 binding to wildtype human MEKK2, retest; binding response (% of control), % at 10 µM; bead flow cytometry, Alexa488-MEK5 binding to MEKK2 WT; actives lie on both sides; AID 1892; 2.4% of 5,900 active; shares compounds with MEKK3 PB1 HTS; in the data active = binding response below about 16% or above about 210%; inactive = in between
# MEKK2mut confirm: signal of MEK5 binding to mutant human MEKK2, retest | shares compounds with MEKK3 PB1 HTS | bead flow cytometry, Alexa488-MEK5 binding to MEKK2 mutant | percent response, % at 10 µM | 2% of 5,900 active; in the data active = percent response mostly above about 71%, no sharp cut-off; inactive = mostly below about 38%;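 note: higher means compound restores mutant binding toward wildtype level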
# MEKK3-MEK5 inh: MEKK3-MEK5 PB1 inhibition, single concentration confirmation. shares compounds with MEKK3 PB1 HTS. bead flow cytometry, Alexa488-MEK5 binding to MEKK3; active compounds read low. binding response (% of control), % at 10 µM. 1.8% of 5,900 active;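 active = binding response below 72% of control, or above a set upper limit, though filed actives all read lower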;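 note: lower values mean stronger disruption of MEK5 binding to MEKK3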
# A number is an active result; n = inactive; x = not tested or not shown; [ ] = remark or other dose.
SMILES,T cell modulator,Rce1 inhib,UCH37 DUB inh,MEKK2 mut-MEK5,MEKK2 WT-MEK5,MEKK3 PB1 HTS,MEKK2wt confirm,MEKK2mut confirm,MEKK3-MEK5 inh
CC(=NO)c1ccc2c3c([nH]c2c1)CCCC3,x,x,n,x,x,x,x,x,x
COCCCNC(=O)Cn1c(=O)n(CCCCCC(=O)Nc2ccccc2)c(=O)c2sccc21,n,n,n,n,n,n,x,x,x
COc1ccc(C(CC(=O)O)NC(=O)c2ccco2)cc1OC (stereo not drawn),n,n,n,24,n,n,n,n,n
C=CCNC(=S)NN=C(C)c1ccc(OC)cc1,x,x,n,x,x,x,x,x,x
O=C(O)COCC(=O)NCc1nc(-c2ccc(C(F)(F)F)cc2)no1,n,n,n,n,n,n,x,x,x
Cc1[nH]c2ccccc2c1C(=O)COC(=O)Cn1cnc2ccccc21,n,n,n,55.0,n,n,n,n,n
Brc1ccc(-c2csc(N=CN3CCCC3)n2)cc1,x,x,n,x,x,x,x,x,x
CC1CCCC(NC(=O)COC(=O)c2sc3ccccc3c2Cl)C1C (stereo not drawn),n,n,n,n,n,135,n,n,n
C=CCNC(=O)c1ccc(-n2cccc2)cc1,n,n,n,n,n,138,n,n,n
COc1ccc(-c2csc(Nc3ccc(C)cn3)n2)cc1OC,n,n,n,n,n,143,n,n,n
Cc1c(C)c2ccc(OCC(=O)N3CC[C@@]4(O)CCCC[C@H]4C3)cc2oc1=O,n,n,n,n,n,n,x,x,x
CON=CCc1c([N+](=O)[O-])c(C)nn1C,x,x,n,x,x,x,x,x,x
CCC(=NNC(=O)c1c(C)nc2ccccn12)c1ccccc1,x,x,n,x,x,x,x,x,x
CCn1c(SCC(=O)NN=Cc2ccncc2)nc2ccccc21,x,x,n,x,x,x,x,x,x
Cn1cc(CN(CCCN2CCOCC2)C(=S)Nc2cccc(Cl)c2)c2ccccc21,n,n,x,n,n,n,x,x,x
CNC(=O)CSc1nnc(-c2ccco2)n1-c1cc(C)ccc1C,n,n,n,32,n,n,n,n,n
C=CCn1c(=O)c2c3c(sc2n2c(Nc4ccccc4)nnc12)CCCC3,n,n,n,n,13.0[inhibitor],10.0[inhibitor],n,n,n
Cc1cc(C)nc(NN=Cc2ccco2)n1,x,x,n,x,x,x,x,x,x
CCN(CC)CC#CCC(O)(c1ccccc1)C1CCCC1 (stereo not drawn),x,n,n,n,46[inhibitor],n,n,n,n
c1ccc(Cn2nnc3c(NCC4CCCO4)nc(C4CC4)nc32)cc1 (stereo not drawn),n,n,n,n,n,n,x,x,x
Cc1ccsc1C=NNC(=O)CN1CCN(S(=O)(=O)c2ccc(Br)cc2)CC1,x,x,n,x,x,x,x,x,x
Cc1c(C(=O)N(Cc2ccccc2)Cc2cccs2)cnn1-c1ccc(Cl)cc1,n,n,x,n,n,132.0,n,n,n
COc1ccc(-c2csc(Nc3cc(C)ccn3)n2)cc1OC,n,n,n,n,n,n,x,x,x
O=C(COC(=O)c1ccccc1SCC(=O)NC1CCS(=O)(=O)C1)NC1CCS(=O)(=O)C1 (stereo not drawn),n,n,n,n,1.0[inhibitor],2.0[inhibitor],n,n,n
Cc1nnc(SCC(=O)Nc2cc(C(C)(C)C)nn2-c2ccccc2)s1,n,n,n,n,n,n,x,x,x
SMILES,T cell modulator,Rce1 inhib,UCH37 DUB inh,MEKK2 mut-MEK5,MEKK2 WT-MEK5,MEKK3 PB1 HTS,MEKK2wt confirm,MEKK2mut confirm,MEKK3-MEK5 inh
C/C(=N\NC(=O)c1cccc(F)c1)c1ccc(NC(=O)Cc2ccccc2)cc1,n,n,x,n,n,n,x,x,x
CN(c1c[nH]c(=O)[nH]c1=O)C1CCCCC1,n,n,x,n,n,69[inhibitor],n,n,n
CCCOC(=O)C[N+](C)(C)CCOC1CC2CCC1(C)C2(C)C (stereo not drawn),n,n,n,n,n,n,x,x,x
Cc1ccc2nc(/N=C(\N)NC(=O)NC3CCCCC3)nc(C)c2c1,n,n,x,n,141,n,n,n,n
S=c1[nH]ncn1N=Cc1ccc(Br)cc1,x,x,n,x,x,x,x,x,x
CCOC(=O)CN(C#N)c1nc(C)cc(C)n1,n,n,n,n,n,n,x,x,x
O=C(Cn1cnc2ccccc2c1=O)N1CCN(c2ccccc2)CC1,n,n,n,n,n,122.0,n,n,n
COc1cc(/C=C2\C(=O)NN(c3ccccc3)C2=O)ccc1OCC(N)=O,n,n,n,n,n,134.0,n,n,n
O=C(Nc1nncs1)c1ccc(S(=O)(=O)c2ccccc2)cc1,n,n,n,n,n,123,n,n,n
Cc1ccccc1NC(=O)COc1nsnc1N1CCOCC1,n,n,n,n,2.0[inhibitor],2.0[inhibitor],n,n,n
CCNC(=S)NN=Cc1cc(C)n(-c2ccc(Cl)cc2)c1C,x,x,n,x,x,x,x,x,x
CC(=NNC(=O)CN(c1ccccc1Br)S(C)(=O)=O)c1cccs1,x,x,n,x,x,x,x,x,x
COc1cc(C=NNC(=O)c2ccoc2C)cc(OC)c1OC,x,x,n,x,x,x,x,x,x
Cc1nnc(SCC(=O)NCc2ccco2)[nH]c1=O,n,n,n,n,135,133,n,n,n
COC(=O)C(Cc1c[nH]c2ccccc12)NC(=O)c1cccs1 (stereo not drawn),n,n,n,n,n,n,x,x,x
CCN1CCN(c2c(Cl)cccc2NC(=O)c2ccc3c(c2)OCCO3)CC1,n,n,n,n,n,48[inhibitor],n,n,n
O=C(N/N=C/c1cccc([N+](=O)[O-])c1)c1cc2ccccc2o1,n,n,x,n,n,69[inhibitor],n,n,n
N#Cc1c(-c2cccnc2)cc(-c2ccccc2)nc1N,n,n,n,n,n,129.0,n,n,n
CC(=O)c1cccc(N(C(=O)Cn2nnc3ccccc32)C(C(=O)NCc2ccccc2)c2ccccn2)c1 (stereo not drawn),n,n,n,n,n,130,n,n,n
CCc1ccccc1NC(=O)CN(C)C(=O)Cn1ncc(Cl)c(Cl)c1=O,n,n,n,n,n,133.0,n,n,n
CC(C)CNCC(=O)N1c2ccccc2Sc2ccccc21,n,n,n,n,1.0[inhibitor],2.0[inhibitor],n,n,n
CCc1cccc(NC(=S)N(CCOC)C2CCN(C(C)=O)CC2)c1,n,n,n,34,n,123,n,n,n
